Displacement and Ki data for 21 compounds are collected here from ChEMBL document CHEMBL1135743 (J Med Chem, 2002).

Test [1] addresses T1, Adenosine receptor A2a (Homo sapiens, UniProt P29274). Nature of the test: Ability to displace [3H]- ZM-241385 from CHO cell membrane expressing the human Adenosine A2A receptor at a concentration of 10 uM. The class given is cell membranes.
The target in test [2] is T2, Adenosine receptor A1 (Homo sapiens) (UniProt P30542).
T2 sequence (whole entry): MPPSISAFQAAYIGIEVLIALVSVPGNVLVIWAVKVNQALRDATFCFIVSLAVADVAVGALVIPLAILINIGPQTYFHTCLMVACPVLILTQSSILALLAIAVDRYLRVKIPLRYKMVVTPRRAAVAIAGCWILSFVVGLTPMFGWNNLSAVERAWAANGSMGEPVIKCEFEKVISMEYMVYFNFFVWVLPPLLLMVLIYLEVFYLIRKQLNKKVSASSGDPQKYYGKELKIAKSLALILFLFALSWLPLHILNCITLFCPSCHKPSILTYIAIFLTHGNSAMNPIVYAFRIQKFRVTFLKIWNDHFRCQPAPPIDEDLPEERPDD
The experiment in a line: Ability to displace [3H]- DPCPX from CHO cell membrane expressing the human Adenosine A1 receptor at a concentration of 10 uM. The class given is cell membranes.

A further test deals with T3, Adenosine receptor A3 (Homo sapiens, UniProt P0DMS8).
T3 sequence (P0DMS8 whole entry): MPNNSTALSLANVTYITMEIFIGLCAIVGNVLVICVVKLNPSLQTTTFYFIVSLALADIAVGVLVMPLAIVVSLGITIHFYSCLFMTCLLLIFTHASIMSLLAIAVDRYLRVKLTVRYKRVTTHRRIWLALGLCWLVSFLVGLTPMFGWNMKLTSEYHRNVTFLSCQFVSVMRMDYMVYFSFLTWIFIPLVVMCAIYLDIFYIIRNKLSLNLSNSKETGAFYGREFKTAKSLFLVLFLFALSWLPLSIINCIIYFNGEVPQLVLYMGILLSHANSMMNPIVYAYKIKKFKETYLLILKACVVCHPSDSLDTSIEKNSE
Nature of the test: Ability to displace [125I]- AB-MECA from HEK 293 cell membrane expressing the human Adenosine A3 receptor. The test is classed as cell membranes, HEK293.

The next test concerns the target T4, Adenosine receptor A1 (Homo sapiens, UniProt P30542).
T4 sequence (P30542 whole entry): T2 sequence (whole entry)
Nature of the test: Displacement of [3H]DPCPX from CHO cell membrane expressing human Adenosine A1 receptor. The class given is cell membranes. (In general: Loss of bound radioactivity is the signal in a displacement assay; it reports binding, not function.)

The target of test [3] is T1, Adenosine receptor A2a. The experiment in a line: Displacement of [3H]ZM-241,385 from CHO cell membrane expressing human Adenosine A2A receptor. The class given is cell membranes. In short, it runs like this: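 Membranes from CHO cells expressing human A2A, with adenosine deaminase 2 IU/mL added. Incubation used 2.0 nM (final) [3H]ZM241385 in 50 mM Tris/HCl pH 7.4 for 2 h at 25 °C. Nonspecific binding was set with 100 µM CPA. GF/B filtration, four ice-cold washes, scintillation counting. Ligands were dissolved in DMSO stocks.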

Test [4] has as its target T1, Adenosine receptor A2a. Nature of the test: Displace [3H]ZM-241385 from CHO cell membrane expressing human Adenosine A2A receptor at 10 uM. The test is classed as cell membranes.
In test [5] the target is T2, Adenosine receptor A1 (Homo sapiens). Nature of the test: Displacement of [3H]DPCPX from CHO cell membrane expressing human Adenosine A1 receptor at 10 uM. The test is classed as cell membranes.
The target is the same in test [6]. The experiment in a line: Displacement of [3H]- DPCPX from CHO cell membrane expressing human Adenosine A1 receptor. The class given is cell membranes. In short, it runs like this: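 Membranes from CHO cells stably expressing human A1, resuspended in 50 mM Tris/HCl pH 7.4 with adenosine deaminase 2 IU/mL. Incubated with 1.6 nM (final) [3H]DPCPX in 50 mM Tris/HCl pH 7.4 for 1 h at 25 °C. Nonspecific binding was set with 10 µM CPA. Filtration over GF/B, three ice-cold washes, then liquid scintillation counting. Ligand stocks were in DMSO.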

Test [7] deals with T5, Adenosine receptor A3 (Homo sapiens) (UniProt P0DMS8).
T5 sequence (whole entry): T3 sequence (P0DMS8 whole entry)
Nature of the test: Displacement of [125I]AB-MECA from HEK293 cell membrane expressing human Adenosine A3 receptor at 10 uM. The test is classed as cell membranes.

T1 sequence (P29274 whole entry): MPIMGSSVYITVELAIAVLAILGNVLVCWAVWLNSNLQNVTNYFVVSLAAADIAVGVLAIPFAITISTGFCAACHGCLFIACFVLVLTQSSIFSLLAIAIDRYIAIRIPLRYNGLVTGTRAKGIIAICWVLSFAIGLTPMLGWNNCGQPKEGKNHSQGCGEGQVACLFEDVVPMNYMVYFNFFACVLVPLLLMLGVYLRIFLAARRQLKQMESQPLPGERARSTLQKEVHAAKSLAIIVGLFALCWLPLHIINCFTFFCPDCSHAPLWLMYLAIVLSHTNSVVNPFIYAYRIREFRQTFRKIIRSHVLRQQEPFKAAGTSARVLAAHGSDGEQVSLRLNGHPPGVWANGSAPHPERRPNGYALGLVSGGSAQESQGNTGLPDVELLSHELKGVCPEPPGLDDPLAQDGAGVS

For `COc1ccc(Cn2c(=O)c3c(nc4ccccn43)n(Cc3ccccc3)c2=O)cc1`, the Displacement turned out to be 16% at Adenosine receptor A2a [1] and 25% in [2]. Also, at Adenosine receptor A3, the Ki stood at 213 nM.
For the compound `CCCn1c(=O)c2c(nc3cc(C(C)(C)C)ccn32)n(Cc2ccccc2)c1=O`, the Ki was 1460 nM on Adenosine receptor A1, 385 nM at Adenosine receptor A2a [3] and 950 nM at Adenosine receptor A3.
The like results for `CCn1c(=O)c2c(nc3ccccn32)n(Cc2ccccc2)c1=O` were, in that order, 325 nM, 584 nM and 36 nM.
The compound `O=c1c2c(nc3ccccn32)n(Cc2ccccc2)c(=O)n1CC1CC1` had a Displacement in [2] of 40.9%. For the same compound, the Ki worked out at 242 nM at Adenosine receptor A2a [3] and 4.2 nM on Adenosine receptor A3.
`CCCn1c(=O)c2c(nc3ccccn32)n(Cc2ccc(OC)cc2)c1=O` returned a Displacement on Adenosine receptor A2a [1] of 40%. In addition, the Ki on Adenosine receptor A1 was 83 nM; at Adenosine receptor A3, 8.3 nM.
For `CCCn1c(=O)c2c(nc3cc(OC)ccn32)n(Cc2ccccc2)c1=O`, the Displacement at Adenosine receptor A2a [1] is 44%. In addition, the Ki came to 179 nM at Adenosine receptor A1 and 10 nM at Adenosine receptor A3.
Take `C#CCn1c(=O)c2c(nc3ccccn32)n(Cc2ccccc2)c1=O`: the Ki was 124 nM at Adenosine receptor A1, 96 nM at Adenosine receptor A2a [3] and 14 nM on Adenosine receptor A3.
The like results for `C=CCn1c(=O)c2c(nc3ccccn32)n(Cc2ccccc2)c1=O` were, in that order, 42 nM, 161 nM and 5 nM.
As for `O=c1[nH]c(=O)n(Cc2ccccc2)c2nc3ccccn3c12`, the values for the Displacement (on Adenosine receptor A2a [1]; in [2]) were 32% and 47%, respectively. For the same compound, the Ki at Adenosine receptor A3 came out at 370 nM.
On to `CCCn1c(=O)c2c(nc3cc(-c4ccccc4)ccn32)n(Cc2ccccc2)c1=O`, for which the Displacement at Adenosine receptor A2a [1] was found to be 8%; in test [2], 25%.
As for `CCCn1c(=O)c2c(nc3ccccn32)n(C)c1=O`, the Displacement at Adenosine receptor A2a [4] turned out to be 49%. Moreover, the Ki on Adenosine receptor A1 was found to be 2100 nM; on Adenosine receptor A3 it was 3020 nM.
Turning to `CC(C)(C)c1ccn2c(c1)nc1c2c(=O)[nH]c(=O)n1Cc1ccccc1`, the Displacement at Adenosine receptor A2a [1] came to 23%; in [2], 53%. The Ki on Adenosine receptor A3 was determined as 555 nM.
The like results for `CCCn1c(=O)c2c(nc3ccccn32)n(Cc2cccc(C)c2)c1=O` were, in that order, 35%, 44% and 68 nM.
Compound `CC(C)Cn1c(=O)c2c(nc3ccccn32)n(Cc2ccccc2)c1=O` registered a Displacement at Adenosine receptor A2a [1] of 40%. Also, the Ki on Adenosine receptor A1 came to 28 nM; on Adenosine receptor A3 it was 6.3 nM.
`COC(=O)/C=C/Cn1c(=O)c2c(nc3ccccn32)n(Cc2ccccc2)c1=O`: the Displacement came to 12% at Adenosine receptor A2a [4] and 1% in test [5]. For the same compound, on Adenosine receptor A3, the Ki amounted to 1130 nM.
At Adenosine receptor A2a [3], `CCCn1c(=O)c2c(nc3ccccn32)n(Cc2ccccc2)c1=O` had a Ki of 119 nM.
For `O=c1[nH]c(=O)n(Cc2ccccc2)c2nc3cc(-c4ccccc4)ccn3c12`, the figures for the Displacement (at Adenosine receptor A2a [1]; in test [2]) were 0% and 11%, respectively. This compound also came in with a Ki on Adenosine receptor A3 of 200 nM.
`O=c1c2c(nc3ccccn32)n(Cc2ccccc2)c(=O)n1Cc1ccccc1` gave a Displacement in [2] of 20%. Besides, the results for the Ki on Adenosine receptor A2a [3] and on Adenosine receptor A3 were 25800 nM and 77 nM, respectively.
On to `O=c1c2c(nc3ccccn32)n(Cc2ccccc2)c(=O)n1CC1CCCCC1`, for which the results for the Displacement (on Adenosine receptor A2a [1]; in [6]) were 22% and 21%, respectively. This compound also came in with a Ki at Adenosine receptor A3 of 114 nM.
For the compound `COc1ccn2c(c1)nc1c2c(=O)[nH]c(=O)n1Cc1ccccc1`, the values for the Displacement (on Adenosine receptor A2a [1]; in test [2]) were 10% and 49%, respectively. At Adenosine receptor A3, this compound returned a Ki of 210 nM.
As for `NCCCn1c(=O)c2c(nc3ccccn32)n(Cc2ccccc2)c1=O`, the Displacement on Adenosine receptor A2a [1] came out at 11%; in test [2], 7%; in test [7], 6%.

What is called Ki is a dissociation constant, usually derived from enzyme kinetics or from competition with a known ligand. Lower therefore signals tighter binding.
